The list is not random: actives were taken first. Their share in the collection is about 4.9%.
STAT3 inh-1 – reduces IL-6 driven STAT3 reporter signal; U3A cells, IL-6 STAT3-luciferase reporter, luminescence; host cell line lacks STAT1; 190,000 compounds, 0.89% hits; AID 862; inhibition, % at 5.5 µM;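 active = inhibition above the mean inhibition across all screened compounds plus 3 SD, cut at about 44% in these data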;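 also: 0% = DMSO only wells and 100% = 100 µM nifuroxazide control wells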
STAT3 activator – increases IL-6 driven STAT3 reporter signal; U3A cells, IL-6 STAT3-luciferase reporter, luminescence; 100% = signal with IL-6 EC80 alone; 190,000 compounds, 0.91% hits; activation (% of control), % at 5.6 µM;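 active = activation above the screen-wide mean of compound activation plus 3 SD, cut at about 130% in these data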;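 also: 0% = background luminescence of wells with medium and substrate only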
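Assay system – human STAT1-deficient U3A cells with stable STAT3-luciferase reporter · Also added – IL-6 (33 ng/mL) · Schedule – compound 1 h, then IL-6 6 h at 37 °C · Technique – reporter luminescence signal · Evaluation – % activation versus median of IL-6-stimulated wells · Benchmarks – IL-6-only wells as 100% reference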
STAT1 act – STAT1 signaling activation; NIH 3T3 STAT1-luciferase reporter, IFN-gamma, luminescence; 100% = IFN-gamma alone, no compound; activation (% of control), % at 5.5 µM; 200,000 compounds, 2.6% hits; AID 932;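 active = activation above the screen-wide mean activation plus 3 SD, cut at about 130% in these data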;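 also: raw ratio to IFN-gamma control signal so 100% means no change and 0% no light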
STAT1 blocker – reduces IFN-gamma driven STAT1 reporter signal | 200,000 compounds, 0.35% hits | NIH 3T3 STAT1-luciferase reporter, luminescence | inhibition, % at 5.5 µM;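 active = inhibition above a set limit, the mean inhibition across all tested compounds plus 3 SD, cut at about 34% in these data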;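 also: 0% = IFN-gamma with DMSO and 100% = IFN-gamma with 300 µM nifuroxazide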
APP 5'UTR act – APP 5'UTR luciferase reporter activation; SH-SY5Y APP 5'UTR luciferase reporter, luminescence; zero percent = DMSO vehicle wells; activation, % at 2 µM; 190,000 compounds, 1% hits; AID 1276;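 active = activation above a set limit, based on mean plus 3 SD of controls, cut at about 140% in these data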
NF-kB expr up – raises NF-kB expression in human neuronal cells; NF-kB reporter expression; stronger effect = higher value; fold change at 12.5 µM; 190,000 compounds, 1.6% hits; AID 1239; in the data active = fold change above about 3.3
STAT3 inh-2 – confirmation of STAT3 signaling inhibitors; 1,200 compounds, 45% hits; U3A cells, IL-6 STAT3 luciferase reporter, luminescence; cell line lacks STAT1; inhibition, % at 5.7 µM; shares compounds with STAT3 inh-1;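 active = inhibition above the hit cutoff computed for the primary STAT3 screen, cut at about 44% in these data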;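 also: 0% = IL-6 plus DMSO and 100% = IL-6 plus nifuroxazide control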
NFkB inh 2 – NF-kappaB inhibition in STAT3 inhibitor counter-screen | shares compounds with STAT3 inh-1 | HEK293T NF-kB luciferase reporter, TNF-alpha induced | inhibition, % at 5.7 µM | 1,200 compounds, 36% hits | AID 1308;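 active = inhibition above the mean of solvent-only control wells plus 3 SD, cutoff set per campaign, cut at about 13% in these data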;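 also: 0% = TNF-alpha with DMSO and 100% = TNF-alpha with MG high control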
STAT1 inh STAT3c – STAT1 inhibition in STAT3 inhibitor counter-screen | inhibition, % at 5.7 µM | 1,200 compounds, 27% hits | shares compounds with STAT3 inh-1 | AID 1317 | NIH 3T3 STAT1-luciferase reporter, IFN-gamma induced, luminescence;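 active = inhibition above the mean plus 3 SD of solvent-only control wells, limit set per screening run, cut at about 16% in these data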;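 also: 0% = DMSO with IFN-gamma and 100% = nifuroxazide control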
* marks the source's active call; other numbers are inactive results; . = no result given.

SMILES	STAT3 inh-1	STAT3 activator	STAT1 act	STAT1 blocker	APP 5'UTR act	NF-kB expr up	STAT3 inh-2	NFkB inh 2	STAT1 inh STAT3c
Cc1cc(C(F)(F)F)n2ncc(-c3ccc(F)cc3)c2n1	11	95	88	13	-8	0.93	.	.	.
NS(=O)(=O)c1ccc(CCNc2ncnc3sccc23)cc1	54*	55	80	22	-17	0.76	48*	13	23*
Cc1cccc(/C(N)=N/OC(=O)N2CCOCC2)c1	4	101	116	-18	19	1.6	.	.	.
Cc1ccsc1C(=O)C1CCCN(Cc2cc(F)ccc2-n2cccn2)C1 (stereo not drawn)	-6	109	92	7	11	0.78	.	.	.
CNC1=C(N(C(C)=O)c2ccc(Br)cc2)C(=O)c2ccccc2C1=O	49*	59	75	28	-55	0.97	53*	31*	41*
C#CC(=O)N(c1ccc(OC)c(OC)c1)C(C(=O)NC1CCCC1)c1cccs1 (stereo not drawn)	108*	15	68	36*	-17	0.13	89*	19*	32*
CCOc1cccc(/C=N/NC(=S)Nc2ccccc2[N+](=O)[O-])c1O	69*	43	85	15	82	0.48	24	-8	-32
Cc1cccnc1NC(=S)NC(=O)c1cncc(Br)c1	4	101	122	-24	70	2.2	.	.	.
O=C(C1CCN(S(=O)(=O)c2cccc3cccnc23)CC1)N1CCN(c2ccc(Cl)cc2)CC1	47*	65	77	26	-15	0.65	30	14*	24*
Oc1ccc(Cl)cc1-c1cc(-c2ccccc2Cl)[nH]n1	-27	126	99	1	11	1.1	.	.	.
CCCc1ccc(C#N)c(SC2CC(=O)N(c3ccc(OC)cc3)C2=O)n1 (stereo not drawn)	1	103	102	-4	4	1.1	.	.	.
COc1cccc(N2CCN(c3c4c(nc5ncnn35)CCC4)CC2)c1	56*	56	93	8	-6	1.1	43*	12	17*
CCn1cc([N+](=O)[O-])c(C(=O)Nc2nc(-c3ccc(C)cc3)c(C)s2)n1	56*	56	81	21	-2	1.1	35	-10	6
O=C(N/N=C/c1cccnc1)c1ccc2c(c1)OCCO2	-1	99	107	-8	39	1.2	.	.	.
CCC(Cc1ccccc1)NC(=O)CCn1cccc1 (stereo not drawn)	5	100	101	-1	13	1.1	.	.	.
Cc1ccc(-c2nnc(-c3ccccc3)o2)cc1Br	17	88	125	-27	43	.	.	.	.
Cc1ccc(-n2c(-c3ccccc3)c[n+]3c2CCc2ccccc2-3)c(C)c1	66*	47	74	28	27	0.76	60*	-2	25*
COc1cccc2c1OC[C@@H](CO)[C@H]2N(C)C(=O)Nc1ccc(Cl)cc1Cl	44*	68	89	12	.	0.71	31	3	17*
COC(=O)c1ccc(NC(=O)c2ccc(CN3CCOCC3)cc2)cc1	54*	58	100	1	-4	1.1	39	1	-5
Fc1cc(F)c2nc(Nc3nc4cc5c(cc4s3)OCO5)sc2c1	-13	108	113	-14	16	2.2	.	.	.

Screens from PubChem BioAssay.
